This note sets out measurements from the array DNA melting data of Ke et al. (doi:10.1101/2024.01.08.574731).

A short description of series [1]: folding enthalpy; higher = less favourable; fluorescence melt of hairpins on a sequencing array, two-state fit. The following applies: sodium 0.088 M. In a few lines: (§1)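 Melting temperature and folding enthalpy were derived from bootstrapped two-state fits. The fitted temperatures were raised by 9.35 °C to agree with UV melts, and four replicates were combined by inverse variance. The underlying data were Cy3 fluorescence images of library hairpins, with annealed Cy3 and quencher oligos, on a sequenced MiSeq flow cell in 50 mM Na-HEPES pH 8.0, 25 mM NaCl, taken in 2.5 °C steps up to 60 °C, normalised to pre-quench Cy3 and to control constructs.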

A short description of series [2]: melting temperature; fluorescence melt of hairpins on a sequencing array, two-state fit, raised by 9.35 °C to match UV melts. The following applies: sodium 0.088 M. In a few lines: as §1

On to GATCGCCGATGCGATC ((((((....)))))), for which the folding enthalpy in series [1] is -32 kcal/mol. The Tm in series [2] worked out at 66.6 °C.

For GATCGCCGGTGCGATC ((((((....)))))), the folding enthalpy in series [1] was -35.1 kcal/mol. In series [2], the Tm stood at 66 °C.

Regarding GATCGCCGTCGCGATC ((((((....)))))), the folding enthalpy in series [1] is -36.5 kcal/mol. Besides, the Tm in series [2] was found to be 66.6 °C.

Take GATCGCCTACGCGATC ((((((....)))))): the folding enthalpy in series [1] is -39.5 kcal/mol. The Tm in series [2] stood at 67.4 °C.

With GATCGCCTGCGCGATC ((((((....)))))), the folding enthalpy in series [1] was -32 kcal/mol. Further, in series [2], the Tm was 67.2 °C.

For the sequence GATCGCGAAAGCGATATC ((((((....)))..))), the folding enthalpy in series [1] was -11.8 kcal/mol. Also, the Tm in series [2] was determined as 59.2 °C.

GATCGCGAGTGCGATC ((((((....)))))): the folding enthalpy in series [1] was -33.8 kcal/mol. Moreover, in series [2], the Tm came to 66.3 °C.

As to GATCGCGATGGCGATC ((((((....)))))), the folding enthalpy in series [1] is -37.7 kcal/mol. The Tm in series [2] stood at 68.8 °C.

For the sequence GATCGCGCTGGCGATC ((((((....)))))), the folding enthalpy in series [1] is -32.5 kcal/mol. Besides, in series [2], the Tm came out at 68.9 °C.

As to GATCGCGGAAACGTGATC ((((.((....)).)))), the folding enthalpy in series [1] is -38.6 kcal/mol. Besides, in series [2], the Tm came to 57.5 °C.

In the case of GATCGCGGGGCGATC ((((((...)))))), the folding enthalpy in series [1] was -29.8 kcal/mol. The Tm in series [2] was 68 °C.

GATCGCGGGTGCGATC ((((((....)))))): in series [1], the folding enthalpy is -34.5 kcal/mol. Further, in series [2], the Tm is 68.4 °C.

On to GATCGCGGTTGCGATC ((((((....)))))), for which the folding enthalpy in series [1] is -25.1 kcal/mol. Moreover, the Tm in series [2] was found to be 68.9 °C.

For GATCGCTAACGCGATC ((((((....)))))), in series [1], the folding enthalpy is -35.7 kcal/mol. Also, the Tm in series [2] was 66.5 °C.

Turning to GATCGCTAAGGCGATC ((((((....)))))), the folding enthalpy in series [1] is -39.2 kcal/mol. The Tm in series [2] was 67.8 °C.

For GATCGCTAGGGCGATC ((((((....)))))), the folding enthalpy in series [1] was -34.8 kcal/mol. Also, the Tm in series [2] is 68.2 °C.

For GATCGCTCAAGCGATC ((((((....)))))), in series [1], the folding enthalpy was -43.6 kcal/mol. The Tm in series [2] was 68 °C.

Consider GATCGGAAACCGATC ((((((...)))))), for which, in series [1], the folding enthalpy is -38 kcal/mol. Moreover, the Tm in series [2] amounted to 56 °C.

Consider GATCGGAAAGCCGATC ((((((....)))))), for which the folding enthalpy in series [1] was -35.4 kcal/mol. In series [2], the Tm was found to be 51.3 °C.

In the case of GATCGGAAGCCCGATC ((((((....)))))), the folding enthalpy in series [1] is -36.5 kcal/mol. In addition, the Tm in series [2] was determined as 54.1 °C.

For the sequence GATCGGAAGTCCGATC ((((((....)))))), in series [1], the folding enthalpy is -38.9 kcal/mol. Also, the Tm in series [2] was determined as 55.2 °C.

Regarding GATCGGACACCCGATC ((((((....)))))), the folding enthalpy in series [1] was -41.5 kcal/mol. Also, in series [2], the Tm came to 54.7 °C.

For the sequence GATCGGACATCCGATC ((((((....)))))), in series [1], the folding enthalpy was -38.7 kcal/mol. The Tm in series [2] stood at 55.3 °C.

Take GATCGGACCTCCGATC ((((((....)))))): in series [1], the folding enthalpy is -40.7 kcal/mol. Also, in series [2], the Tm came out at 56.6 °C.

As to GATCGGACGACCGATC ((((((....)))))), in series [1], the folding enthalpy was -35.1 kcal/mol. Further, in series [2], the Tm is 57.3 °C.

Turning to GATCGGACGCCCGATC ((((((....)))))), the folding enthalpy in series [1] is -38 kcal/mol. Moreover, the Tm in series [2] was found to be 57.3 °C.

As to GATCGGACTACCGATC ((((((....)))))), the folding enthalpy in series [1] is -36.6 kcal/mol. The Tm in series [2] was found to be 55.6 °C.

Consider GATCGGACTTCCGATC ((((((....)))))), for which the folding enthalpy in series [1] was -42.3 kcal/mol. In addition, in series [2], the Tm came out at 57.2 °C.

For GATCGGAGAACCGATC ((((((....)))))), the folding enthalpy in series [1] is -33.8 kcal/mol. In addition, in series [2], the Tm was determined as 52.6 °C.

As for GATCGGAGCCCGATC ((((((...)))))), the folding enthalpy in series [1] is -31.2 kcal/mol. Further, the Tm in series [2] was 53.4 °C.

For the sequence GATCGGAGGCCGATC ((((((...)))))), the folding enthalpy in series [1] is -40.3 kcal/mol. Further, the Tm in series [2] is 55.8 °C.

In the case of GATCGGAGGTCCGATC ((((((....)))))), the folding enthalpy in series [1] was -31.5 kcal/mol. For the same sequence, in series [2], the Tm was 57.6 °C.

For the sequence GATCGGATAACCGATC ((((((....)))))), the folding enthalpy in series [1] is -35.1 kcal/mol. In series [2], the Tm stood at 56.2 °C.

Take GATCGGATCCCCGATC ((((((....)))))): the folding enthalpy in series [1] was -41.4 kcal/mol. Further, in series [2], the Tm amounted to 54 °C.

Take GATCGGATCCCGATC ((((((...)))))): the folding enthalpy in series [1] is -38 kcal/mol. Moreover, the Tm in series [2] came to 56 °C.

On to GATCGGATCTCCGATC ((((((....)))))), for which the folding enthalpy in series [1] was -40.4 kcal/mol. In addition, in series [2], the Tm came to 56.7 °C.

Consider GATCGGATGTCCGATC ((((((....)))))), for which the folding enthalpy in series [1] is -38.2 kcal/mol. Besides, the Tm in series [2] is 56.8 °C.

On to GATCGGCAATCCGATC ((((((....)))))), for which the folding enthalpy in series [1] was -44.7 kcal/mol. Moreover, the Tm in series [2] stood at 55 °C.

Consider GATCGGCACTCCGATC ((((((....)))))), for which, in series [1], the folding enthalpy was -40.5 kcal/mol. In series [2], the Tm turned out to be 57.1 °C.

On to GATCGGCAGCCCGATC ((((((....)))))), for which the folding enthalpy in series [1] was -36.1 kcal/mol. In addition, the Tm in series [2] was 54.9 °C.

Turning to GATCGGCATACCGATC ((((((....)))))), the folding enthalpy in series [1] is -40.5 kcal/mol. Also, the Tm in series [2] was determined as 56.9 °C.

As for GATCGGCATCCCGATC ((((((....)))))), the folding enthalpy in series [1] is -40.9 kcal/mol. Moreover, the Tm in series [2] amounted to 54.1 °C.

Regarding GATCGGCCATCCGATC ((((((....)))))), the folding enthalpy in series [1] was -40.4 kcal/mol. In addition, the Tm in series [2] was found to be 55.5 °C.

Consider GATCGGCCGAAAGGCATC (((..(((....)))))), for which the folding enthalpy in series [1] is -6.97 kcal/mol. Moreover, in series [2], the Tm was 26.9 °C.

Regarding GATCGGCCGACCGATC ((((((....)))))), in series [1], the folding enthalpy was -34.6 kcal/mol. In addition, the Tm in series [2] stood at 57.9 °C.

As for GATCGGCCGTCCGATC ((((((....)))))), in series [1], the folding enthalpy was -39.7 kcal/mol. Further, in series [2], the Tm was determined as 58.3 °C.

With GATCGGCCTCCGATC ((((((...)))))), the folding enthalpy in series [1] is -34.3 kcal/mol. For the same sequence, the Tm in series [2] was determined as 59.4 °C.

As to GATCGGCGATCCGATC ((((((....)))))), the folding enthalpy in series [1] is -35.3 kcal/mol. The Tm in series [2] came to 55 °C.

Turning to GATCGGCGCCCGATC ((((((...)))))), the folding enthalpy in series [1] was -36.4 kcal/mol. The Tm in series [2] was determined as 56.8 °C.

Take GATCGGCGCTCCGATC ((((((....)))))): the folding enthalpy in series [1] is -37.8 kcal/mol. For the same sequence, the Tm in series [2] was 56.9 °C.

Take GATCGGCGTCCGATC ((((((...)))))): in series [1], the folding enthalpy was -40.5 kcal/mol. In addition, the Tm in series [2] worked out at 56.4 °C.

For GATCGGCTAACCGATC ((((((....)))))), the folding enthalpy in series [1] is -42.2 kcal/mol. For the same sequence, the Tm in series [2] was 56.5 °C.

On to GATCGGCTCCCGATC ((((((...)))))), for which the folding enthalpy in series [1] was -38.4 kcal/mol. The Tm in series [2] is 57.8 °C.

Consider GATCGGCTGCCGATC ((((((...)))))), for which the folding enthalpy in series [1] is -55.3 kcal/mol. Moreover, in series [2], the Tm was found to be 57.2 °C.

GATCGGGAACCGATC ((((((...)))))): the folding enthalpy in series [1] was -36 kcal/mol. The Tm in series [2] was 68.4 °C.

Turning to GATCGGGAAGCCGATC ((((((....)))))), in series [1], the folding enthalpy was -37.9 kcal/mol. In addition, the Tm in series [2] stood at 59.6 °C.

As to GATCGGGAATCCGATC ((((((....)))))), the folding enthalpy in series [1] is -38.6 kcal/mol. In series [2], the Tm stood at 64.8 °C.
